Measured values taken from ChEMBL document CHEMBL2311431, “Synthesis and biological evaluation of some 5-arylidene-2-(1,3-thiazol-2-ylimino)-1,3-thiazolidin-4-ones as dual anti-inflammatory/antimicrobial agents” (Bioorg Med Chem, 2013).
≈ marks a conversion by molar mass, not a printed value. Calls of active or inactive are those of the source. The rule behind the calls is not given here.

How the values were obtained:
[1] = tested on: Mus musculus; test: Acute toxicity in AKR mouse up to 0.5 mmol/kg, ip; assay type: organism-based; settings: in vivo
[2] = tested on: Mus musculus; test: Antiinflammatory activity in AKR mouse assessed as inhibition of carrageenan-induced paw edema at 0.01 mmol/kg, ip measured after 3.5 hrs of carrageenan-challenge; assay type: functional
Summary of the method: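 AKR mice of both sexes (pregnant females excluded), 6-10 per group, fasted during the experiment. Edema induced by intradermal 0.05 mL of 2% carrageenin into the right hind paw. Compound given at 0.01 mmol/kg ip, suspended in water with Tween-80, at the same time as carrageenin.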

[3] = target: T1, Prostaglandin G/H synthase 1 (Ovis aries) (UniProt P05979); test: (§1) Inhibition of ovine COX1 assessed as inhibition of PGF2a production by enzyme immunoassay; parameters: concentration or dose not given beside the values; settings: concentration not given here
T1 sequence (whole entry): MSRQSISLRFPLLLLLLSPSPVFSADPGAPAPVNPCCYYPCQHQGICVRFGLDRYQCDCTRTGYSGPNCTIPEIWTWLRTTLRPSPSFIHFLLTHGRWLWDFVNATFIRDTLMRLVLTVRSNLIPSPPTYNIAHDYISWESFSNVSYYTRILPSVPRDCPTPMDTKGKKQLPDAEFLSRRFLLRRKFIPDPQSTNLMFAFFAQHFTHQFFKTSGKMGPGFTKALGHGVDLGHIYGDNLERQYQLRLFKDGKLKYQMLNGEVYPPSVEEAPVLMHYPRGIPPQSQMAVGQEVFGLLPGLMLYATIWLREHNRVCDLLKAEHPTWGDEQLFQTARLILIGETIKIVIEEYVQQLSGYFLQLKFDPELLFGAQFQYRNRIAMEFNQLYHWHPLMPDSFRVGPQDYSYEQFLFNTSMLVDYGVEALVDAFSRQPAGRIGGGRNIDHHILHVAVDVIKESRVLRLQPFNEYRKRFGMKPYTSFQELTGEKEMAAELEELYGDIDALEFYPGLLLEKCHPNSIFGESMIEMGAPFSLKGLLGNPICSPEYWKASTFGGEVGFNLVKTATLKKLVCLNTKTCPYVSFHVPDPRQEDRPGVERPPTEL
Summary of the method: (§2)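 Ovine COX-1 from a commercial screening kit, tested with 0.1 µM arachidonic acid, which is below the saturating level. COX-derived PGH2 is reduced by SnCl2 to PGF2a, quantified by enzyme immunoassay with a broad prostaglandin antibody. At least triplicate.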

[4] = (§3) Inhibition of soybean lipoxygenase assessed as inhibition of sodium linolate conversion to 13-hydroperoxylinoleic acid after 4 mins by spectrophotometry; parameters: species or system Glycine max; settings: read-out: IC50
[5] = tested on: Glycine max; test: as §3
[6] = tested on: Aspergillus niger; test: Fungicidal activity against Aspergillus niger ATCC 6275 after 72 hrs by serial subcultivation method; assay type: functional; settings: ATCC 6275, 72 h
[7] = tested on: Aspergillus niger; test: Antifungal activity against Aspergillus niger ATCC 6275 after 72 hrs by serial dilution technique; assay type: functional; settings: ATCC 6275, 72 h
Summary of the method: (§4)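 Serial dilution in malt broth; compounds from 1 mg/ml stocks in 5% DMSO; 72 h at 28 °C. MIC is the lowest concentration with no visible growth under a binocular microscope. Run in duplicate, repeated three times.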

[8] = tested on: Aspergillus fumigatus; test: Fungicidal activity against Aspergillus fumigatus after 72 hrs by serial subcultivation method; assay type: functional
[9] = tested on: Aspergillus flavus; test: Fungicidal activity against Aspergillus flavus ATCC 9643 after 72 hrs by serial subcultivation method; assay type: functional; settings: ATCC 9643, 72 h
[10] = tested on: Trichoderma viride; test: Fungicidal activity against Trichoderma viride IAM 5061 after 72 hrs by serial subcultivation method; assay type: functional; settings: IAM 5061, 72 h
[11] = tested on: Penicillium ochrochloron; test: Fungicidal activity against Penicillium ochrochloron ATCC 9112 after 72 hrs by serial subcultivation method; assay type: functional; settings: ATCC 9112, 72 h
[12] = tested on: Aspergillus flavus; test: Antifungal activity against Aspergillus flavus ATCC 9643 after 72 hrs by serial dilution technique; assay type: functional; settings: ATCC 9643, 72 h; summary of the method: as §4
[13] = tested on: Talaromyces funiculosus; test: Fungicidal activity against Penicillium funiculosum ATCC 36839 after 72 hrs by serial subcultivation method; assay type: functional; settings: ATCC 36839, 72 h
[14] = tested on: Aspergillus fumigatus; test: Antifungal activity against Aspergillus fumigatus after 72 hrs by serial dilution technique; assay type: functional; summary of the method: as §4
[15] = tested on: Trichoderma viride; test: Antifungal activity against Trichoderma viride IAM 5061 after 72 hrs by serial dilution technique; assay type: functional; settings: IAM 5061, 72 h; summary of the method: as §4
[16] = tested on: Penicillium ochrochloron; test: Antifungal activity against Penicillium ochrochloron ATCC 9112 after 72 hrs by serial dilution technique; assay type: functional; settings: ATCC 9112, 72 h; summary of the method: as §4
[17] = tested on: Talaromyces funiculosus; test: Antifungal activity against Penicillium funiculosum ATCC 36839 after 72 hrs by serial dilution technique; assay type: functional; settings: ATCC 36839, 72 h; summary of the method: as §4
[18] = tested on: Escherichia coli; test: Bactericidal activity against Escherichia coli ATCC 35210 after 72 hrs by serial subcultivation method; assay type: functional; settings: ATCC 35210, 72 h
[19] = tested on: Pseudomonas aeruginosa; test: Bactericidal activity against Pseudomonas aeruginosa ATCC 27853 after 72 hrs by serial subcultivation method; assay type: functional; settings: ATCC 27853, 72 h
[20] = tested on: Listeria monocytogenes; test: Bactericidal activity against Listeria monocytogenes NCTC 7973 after 72 hrs by serial subcultivation method; assay type: functional; settings: NCTC 7973, 72 h
[21] = tested on: Bacillus cereus; test: Bactericidal activity against Bacillus cereus clinical isolate after 72 hrs by serial subcultivation method; assay type: functional
[22] = tested on: Micrococcus flavus; test: Bactericidal activity against Micrococcus flavus ATCC 10240 after 72 hrs by serial subcultivation method; assay type: functional; settings: ATCC 10240, 72 h
[23] = tested on: Staphylococcus aureus; test: Bactericidal activity against Staphylococcus aureus ATCC 6538 after 72 hrs by serial subcultivation method; assay type: functional; settings: ATCC 6538, 72 h
[24] = tested on: Escherichia coli; test: Antibacterial activity against Escherichia coli ATCC 35210 after 24 hr by microdilution test; assay type: functional; settings: ATCC 35210, 24 h
Summary of the method: (§5)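 Broth microdilution in LB medium, about 1.0×10^4 cfu per well; compounds from 1 mg/ml stocks in 5% DMSO. Incubated 24 h. MIC is the lowest concentration with no visible growth under a binocular microscope. Run in duplicate, repeated three times.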

[25] = tested on: Listeria monocytogenes; test: Antibacterial activity against Listeria monocytogenes NCTC 7973 after 24 hr by microdilution test; assay type: functional; settings: NCTC 7973, 24 h; summary of the method: as §5
[26] = tested on: Pseudomonas aeruginosa; test: Antibacterial activity against Pseudomonas aeruginosa ATCC 27853 after 24 hr by microdilution test; assay type: functional; settings: ATCC 27853, 24 h; summary of the method: as §5
[27] = tested on: Micrococcus flavus; test: Antibacterial activity against Micrococcus flavus ATCC 10240 after 24 hr by microdilution test; assay type: functional; settings: ATCC 10240, 24 h; summary of the method: as §5
[28] = tested on: Bacillus cereus; test: Antibacterial activity against Bacillus cereus clinical isolate after 24 hr by microdilution test; assay type: functional; summary of the method: as §5
[29] = tested on: Staphylococcus aureus; test: Antibacterial activity against Staphylococcus aureus ATCC 6538 after 24 hr by microdilution test; assay type: functional; settings: ATCC 6538, 24 h; summary of the method: as §5
[30] = target: T2, Prostaglandin G/H synthase 1 (Ovis aries, UniProt P05979); test: as §1; summary of the method: as §2
T2 sequence (P05979 whole entry): T1 sequence (whole entry)

SMILES	Activity [1]	inhibition in vivo at 10 µmol/kg [2]	inhibition [3]	IC50 [4]	inhibition [5]	MFC [6]	MIC [7]	MFC [8]	MFC [9]	MFC [10]	MFC [11]	MIC [12]	MFC [13]	MIC [14]	MIC [15]	MIC [16]	MIC [17]	MBC [18]	MBC [19]	MBC [20]	other results
O=C1N/C(=N\c2nccs2)S/C1=C\c1cccc(Br)c1	Non-toxic	42.7%	2%	> 150 µM	34%	25.6 µM (≈ 9.38 µg/mL)	18 µM (≈ 6.59 µg/mL)	25.6 µM (≈ 9.38 µg/mL)	25.6 µM (≈ 9.38 µg/mL)	22 µM (≈ 8.06 µg/mL)	22 µM (≈ 8.06 µg/mL)	22 µM (≈ 8.06 µg/mL)	22 µM (≈ 8.06 µg/mL)	18 µM (≈ 6.59 µg/mL)	18 µM (≈ 6.59 µg/mL)	18 µM (≈ 6.59 µg/mL)	18 µM (≈ 6.59 µg/mL)	25.6 µM (≈ 9.38 µg/mL)	25.6 µM (≈ 9.38 µg/mL)	18.3 µM (≈ 6.7 µg/mL)	MBC [21]: 29.2 µM (≈ 10.7 µg/mL); MBC [22]: 25.6 µM (≈ 9.38 µg/mL); MBC [23]: 14.4 µM (≈ 5.27 µg/mL); MIC [24]: 14.6 µM (≈ 5.35 µg/mL); MIC [25]: 14.4 µM (≈ 5.27 µg/mL); MIC [26]: 14.6 µM (≈ 5.35 µg/mL); MIC [27]: 18.3 µM (≈ 6.7 µg/mL); MIC [28]: 25.6 µM (≈ 9.38 µg/mL); MIC [29]: 7.3 µM (≈ 2.67 µg/mL)
O=C1N/C(=N\c2nccs2)S/C1=C\c1cc(Br)ccc1O	Non-toxic	54.4%	73%	–	inactive	68 µM (≈ 26 µg/mL)	34 µM (≈ 13 µg/mL)	34 µM (≈ 13 µg/mL)	68 µM (≈ 26 µg/mL)	17 µM (≈ 6.5 µg/mL)	34 µM (≈ 13 µg/mL)	34 µM (≈ 13 µg/mL)	34 µM (≈ 13 µg/mL)	17 µM (≈ 6.5 µg/mL)	8.5 µM (≈ 3.25 µg/mL)	17 µM (≈ 6.5 µg/mL)	17 µM (≈ 6.5 µg/mL)	137 µM (≈ 52.4 µg/mL)	34 µM (≈ 13 µg/mL)	34 µM (≈ 13 µg/mL)	IC50 [30]: 65 µM; MBC [21]: 34 µM (≈ 13 µg/mL); MBC [22]: 68 µM (≈ 26 µg/mL); MBC [23]: 68 µM (≈ 26 µg/mL); MIC [24]: 68 µM (≈ 26 µg/mL); MIC [25]: 17 µM (≈ 6.5 µg/mL); MIC [26]: 17 µM (≈ 6.5 µg/mL); MIC [27]: 34 µM (≈ 13 µg/mL); MIC [28]: 9 µM (≈ 3.44 µg/mL); MIC [29]: 34 µM (≈ 13 µg/mL)
O=C1N/C(=N\c2nccs2)S/C1=C\c1cccc(O)c1	Non-toxic	33.7%	98%	> 150 µM	35%	–	–	–	–	–	–	–	–	–	–	–	–	–	–	–	IC50 [30]: 16 µM
O=C1N/C(=N\c2nccs2)S/C1=C\c1cccc(Cl)c1Cl	Non-toxic	45%	100%	143 µM	41%	56.2 µM (≈ 20 µg/mL)	42.1 µM (≈ 15 µg/mL)	70.2 µM (≈ 25 µg/mL)	56.2 µM (≈ 20 µg/mL)	56.2 µM (≈ 20 µg/mL)	56.2 µM (≈ 20 µg/mL)	42.1 µM (≈ 15 µg/mL)	56.2 µM (≈ 20 µg/mL)	56.2 µM (≈ 20 µg/mL)	28.1 µM (≈ 10 µg/mL)	42.1 µM (≈ 15 µg/mL)	28.1 µM (≈ 10 µg/mL)	70.2 µM (≈ 25 µg/mL)	56.2 µM (≈ 20 µg/mL)	84.2 µM (≈ 30 µg/mL)	IC50 [30]: 10 µM; MBC [21]: 70.2 µM (≈ 25 µg/mL); MBC [22]: 84.2 µM (≈ 30 µg/mL); MBC [23]: 84.2 µM (≈ 30 µg/mL); MIC [24]: 56.2 µM (≈ 20 µg/mL); MIC [25]: 70.2 µM (≈ 25 µg/mL); MIC [26]: 28.1 µM (≈ 10 µg/mL); MIC [27]: 56.2 µM (≈ 20 µg/mL); MIC [28]: 56.2 µM (≈ 20 µg/mL); MIC [29]: 70.2 µM (≈ 25 µg/mL)
